Assay results reported in ChEMBL document CHEMBL1152603, “Comparative molecular field analysis and synthetic validation of a hydroxyamide-propofol binding and functional block of neuronal voltage-dependent sodium channels” (Bioorg Med Chem, 2009).
The source made the active and inactive calls. The calls are words filed in the database; no cut-off is given here.

How the values were obtained:
[1] = Displacement of [3H]-BTX-B from neuronal voltage-gated sodium channel binding site 2 in rat hippocampal neurons; type: tissue-based, Hippocampus
Rattus norvegicus [2] = organism: Rattus norvegicus; experiment: Displacement of [3H]-BTX-B from neuronal voltage-gated sodium channel binding site 2 in rat hippocampal neurons at 40 uM; type: tissue-based; conditions: Hippocampus
Method in brief: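 Inhibition of specifically bound [3H]-BTX-B measured at a single concentration of 40 μM, run in duplicate, and expressed as percent inhibition.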

Rattus norvegicus [3] = organism: Rattus norvegicus; experiment: Inhibition of voltage-gated sodium channel in rat hippocampal neurons assessed as blocked of sodium current elicited at -10 mV for […] from holding potential -90 mV at 50 uM measured after washout by patch clamp method; type: tissue-based; conditions: Hippocampus
Method in brief: (§1)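 Hippocampi from E18 rat embryos were trypsin-dissociated and plated on poly-L-lysine coverslips, then kept over a glial monolayer in serum-free MEM with N2 for up to 4 weeks. Whole-cell patch clamp was used. Bath (mM): NaCl 30, choline Cl 110, TEA-Cl 30, CdCl2 0.1, pH 7.3. Cells were held at −90 mV for 5 min first. Tonic current block was measured at 50 μM (n=5–7), followed by washout.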

Rattus norvegicus [4] = organism: Rattus norvegicus; experiment: Inhibition of voltage-gated sodium channel in rat hippocampal neurons assessed as blocked of sodium current elicited at -10 mV for […] from holding potential -90 mV at 50 uM by patch clamp method; type: tissue-based; set-up: scale not given: the % may be the effect or the level left; conditions: Hippocampus; method in brief: as §1

| Structure (SMILES) | IC50 [1] | Activity (Rattus norvegicus [2]) | Activity (Rattus norvegicus [3]) | Activity (Rattus norvegicus [4]) |
| --- | --- | --- | --- | --- |
| CC(C)c1cc(CCCCC(O)(C(N)=O)C(F)(F)F)cc(C(C)C)c1O (stereo unspecified) | 22 µM | 67.1% | inactive | 59% |
| CC(C)c1cc(C2(C(F)(F)F)NC(=O)NC2=O)cc(C(C)C)c1O (stereo unspecified) |  | 55.1% |  |  |
| CC(C)c1cc(C(O)(C(N)=O)C(F)(F)F)cc(C(C)C)c1O (stereo unspecified) |  | 24.5% |  |  |
| CC(C)c1cc(CCCCCCC(O)(C(N)=O)C(F)(F)F)cc(C(C)C)c1O (stereo unspecified) | 5.7 µM | 71.4% | inactive |  |
| CC(C)c1cccc(C(C)C)c1O |  | 16.6% |  |  |
| NC(=O)C(O)(c1ccccc1)C(F)(F)F (stereo unspecified) |  | 6.8% |  |  |
